According to ChEMBL document CHEMBL4837193 (Eur J Med Chem, 2021):
Values belong to the compound of their own block, whether it stands above or below them. Activity calls are given as the source filed them. No cut-off for these calls is given here.

Tests used:
[1] = system: HeLa; assay: Antiproliferative activity against human HeLa cells assessed as cell growth inhibition after 48 hrs by MTT assay; type: functional, cell-based
Procedure, shortened: (§1)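 Cells grown at 37 °C with CO2 in RPMI-1640 or DMEM plus 10% FBS. Seeded at 2 × 10³ per well, attached 24 h, then medium changed. Compound exposure 48 h at 37 °C, DMSO 0.1% as vehicle. MTT added and incubated a further 4 h. Crystals dissolved, absorbance read at 570 nm. IC50 from curve fitting, mean ± SD of three independent experiments.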

[2] = system: T47D; assay: Antiproliferative activity against human T47D cells assessed as cell growth inhibition after 48 hrs by MTT assay; type: functional, cell-based
[3] = system: HT-29; assay: Antiproliferative activity against human HT29 cells assessed as cell growth inhibition after 48 hrs by MTT assay; type: functional, cell-based; details: HT-29, 48 h
[4] = system: A549; assay: Antiproliferative activity against human A549 cells assessed as cell growth inhibition after 48 hrs by MTT assay; type: functional, cell-based; details: A549, 48 h; procedure, shortened: as §1
[5] = system: HCT-116; assay: Antiproliferative activity against human HCT-116 cells assessed as cell growth inhibition after 48 hrs by MTT assay; type: functional, cell-based; details: HCT-116, 48 h; procedure, shortened: as §1
[6] = system: HepG2; assay: Antiproliferative activity against human HepG2 cells assessed as cell growth inhibition after 48 hrs by MTT assay; type: functional, cell-based; details: HepG2, 48 h; procedure, shortened: as §1
[7] = system: HEK293; assay: Antiproliferative activity against human HEK293 cells assessed as cell growth inhibition after 48 hrs by MTT assay; type: cell-based; details: HEK293, 48 h; procedure, shortened: as §1
[8] = system: HeLa; assay: Cell cycle arrest in human HeLa cells assessed as increase in cells accumulation at G0/G1 phase at 30 nM measured after 24 hrs by propidium iodide staining based flow cytometric analysis (reference value: 67.22 %); type: functional
[9] = system: HeLa; assay: Cell cycle arrest in human HeLa cells assessed as increase in cells accumulation at G2/M phase at 30 nM measured after 24 hrs by propidium iodide staining based flow cytometric analysis (reference value: 12.49 %); type: functional
[10] = system: HeLa; assay: Cell cycle arrest in human HeLa cells assessed as increase in cells accumulation at S phase at 30 nM measured after 24 hrs by propidium iodide staining based flow cytometric analysis (reference value: 20.29 %); type: functional
[11] = system: HeLa; assay: Cell cycle arrest in human HeLa cells assessed as increase in cells accumulation at G0/G1 phase at 60 nM measured after 24 hrs by propidium iodide staining based flow cytometric analysis (reference value: 49.85 %); type: functional
[12] = system: HeLa; assay: Cell cycle arrest in human HeLa cells assessed as increase in cells accumulation at G2/M phase at 60 nM measured after 24 hrs by propidium iodide staining based flow cytometric analysis (reference value: 12.49 %); type: functional
[13] = system: HeLa; assay: Cell cycle arrest in human HeLa cells assessed as increase in cells accumulation at S phase at 60 nM measured after 24 hrs by propidium iodide staining based flow cytometric analysis (reference value: 20.29 %); type: functional
[14] = system: HeLa; assay: Cell cycle arrest in human HeLa cells assessed as increase in cells accumulation at G0/G1 phase at 120 nM measured after 24 hrs by propidium iodide staining based flow cytometric analysis (reference value: 67.22 %); type: functional
[15] = system: HeLa; assay: Cell cycle arrest in human HeLa cells assessed as increase in cells accumulation at G2/M phase at 120 nM measured after 24 hrs by propidium iodide staining based flow cytometric analysis (reference value: 12.49 %); type: functional
[16] = system: HeLa; assay: Cell cycle arrest in human HeLa cells assessed as increase in cells accumulation at S phase at 120 nM measured after 24 hrs by propidium iodide staining based flow cytometric analysis (reference value: 20.29 %); type: functional
[17] = system: HeLa; assay: Induction of cell cycle arrest in human Hela cells assessed as increase in cyclin B1 expression measured after 24 hrs by Western blot analysis relative to control; type: functional, cell-based; details: dose 30-120 nM
Procedure, shortened: (§2)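 HeLa cells treated as for cell-cycle analysis (30, 60, 120 nM, 24 h), then lysed and protein quantified. Lysates boiled 5 min, run on SDS-PAGE and transferred to PVDF. Membranes blocked in 5% skim milk 1 h at RT, primary antibodies overnight at 4 °C, β-actin/GAPDH as loading controls. Secondary antibody 1:4000 for 2 h at RT. Mean ± SD of three independent experiments.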

[18] = system: HeLa; assay: Induction of cell cycle arrest in human Hela cells assessed as decrease in cdc2 expression measured after 24 hrs by Western blot analysis relative to control; type: functional, cell-based; details: dose 30-120 nM; procedure, shortened: as §2
[19] = system: HeLa; assay: Induction of apoptosis in human HeLa cells assessed as increase in cleaved PARP level incubated for 24 hrs by Western blot analysis; type: functional, cell-based; procedure, shortened: as §2
[20] = system: HeLa; assay: Induction of apoptosis in human HeLa cells assessed as effect on Bax level incubated for 24 hrs by Western blot analysis; type: functional, cell-based; procedure, shortened: as §2
[21] = target: T1, Tubulin (Homo sapiens) (UniProt P68371+Q9H4B7+P0DPH7+P68366+Q13509+Q71U36+P04350+Q3ZCM7+P07437+P68363+Q9BQE3+Q6PEY2+Q13885+Q9BVA1+Q9BUF5); assay: Inhibition of tubulin polymerization (unknown origin) at 10 uM measured after 30 mins every 1 min for 20 mins by spectrophotometric method; type: protein-complex assay
Procedure, shortened: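 Tubulin at 2 mg/mL in PEM buffer (100 mM PIPES pH 6.9, 1 mM MgCl2, 1 mM EGTA, 5% glycerol) preincubated on ice with compound or DMSO, then GTP added. After 0.5 h, A340 read every 1 min for 20 min at 37 °C. Plateau values used. Single-point inhibition at 10 µM; IC50 is the concentration halving polymerization at 20 min, mean ± SD of three experiments.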

[22] = target: Tubulin; assay: Inhibition of tubulin polymerization (unknown origin) measured afer 30 mins every 1 min for 20 mins by spectrophotometric method; type: protein-complex assay, Homo sapiens
Procedure, shortened: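 Tubulin at 2 mg/mL in PEM buffer (100 mM PIPES pH 6.9, 1 mM MgCl2, 1 mM EGTA, 5% glycerol) preincubated on ice with compound or DMSO, then GTP added. After 0.5 h, A340 read every 1 min for 20 min at 37 °C. Plateau values used.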

[23] = target: T1, Tubulin (Homo sapiens); assay: Inhibition of […]colchicine binding to tubulin (unknown origin) at 4 uM incubated for 45 mins by fluorescence assay relative to control; type: protein-complex assay
Procedure, shortened: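 Tubulin (4 µM) preincubated 45 min at 37 °C with test agent (20–80 µM), then colchicine (4 µM) added. After a further 45 min at 37 °C, fluorescence read at excitation 340 nm and emission 435 nm, with buffer blank subtracted.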

[24] = system: HeLa; assay: Induction of apoptosis in human HeLa cells assessed as necrotic cells at 30 nM after 24 hrs by AnnexinV/PI-staining based flow cytometry (reference value: 0.093 %)
[25] = system: HeLa; assay: Induction of apoptosis in human HeLa cells assessed as necrotic cells at 60 nM after 24 hrs by AnnexinV/PI-staining based flow cytometry (reference value: 0.093 %)
[26] = system: HeLa; assay: Induction of apoptosis in human HeLa cells assessed as necrotic cells at 120 nM after 24 hrs by AnnexinV/PI-staining based flow cytometry (reference value: 0.093 %)
[27] = system: HeLa; assay: Induction of apoptosis in human HeLa cells assessed as early apoptotic cells at 30 nM after 24 hrs by AnnexinV/PI-staining based flow cytometry (reference value: 2.87%)
[28] = system: HeLa; assay: Induction of apoptosis in human HeLa cells assessed as early apoptotic cells at 60 nM after 24 hrs by AnnexinV/PI-staining based flow cytometry (reference value: 2.87%)
[29] = system: HeLa; assay: Induction of apoptosis in human HeLa cells assessed as late apoptotic cells at 30 nM after 24 hrs by AnnexinV/PI-staining based flow cytometry (reference value: 0.884 %)
[30] = system: HeLa; assay: Induction of apoptosis in human HeLa cells assessed as late apoptotic cells at 60 nM after 24 hrs by AnnexinV/PI-staining based flow cytometry (reference value: 0.884 %)
[31] = system: HeLa; assay: Induction of apoptosis in human HeLa cells assessed as early apoptotic cells at 120 nM after 24 hrs by AnnexinV/PI-staining based flow cytometry (reference value: 2.87%)
[32] = system: HeLa; assay: Induction of apoptosis in human HeLa cells assessed as late apoptotic cells at 120 nM after 24 hrs by AnnexinV/PI-staining based flow cytometry (reference value: 0.884 %)

Compound: COc1ccc(-c2nc3nccc(-c4cc(OC)c(OC)c(OC)c4)n3n2)cc1O
- IC50 [1]: 0.06 µM
- IC50 [2]: 3.49 µM
- IC50 [3]: 0.24 µM
- IC50 [4]: 6.05 µM
- IC50 [5]: 18.4 µM
- IC50 [6]: 14.7 µM
- IC50 [7]: > 100 µM
- Activity [8]: 66.03%
- Activity [9]: 16.18%
- Activity [10]: 17.79%
- Activity [11]: 49.85%
- Activity [12]: 22.81%
- Activity [13]: 27.84%
- Activity [14]: 29.01%
- Activity [15]: 46.82%
- Activity [16]: 24.67%
- Activity [17]: Dose-Dependent Effect
- Activity [18]: Active
- Activity [19]: Active
- Activity [20]: inactive
- inhibition [21]: 94%
- IC50 [22]: 1.3 µM
- inhibition [23]: Dose-Dependent Effect
- Activity [24]: 0.329%
- Activity [25]: 1.07%
- Activity [26]: 2.37%
- Activity [27]: 8.5%
- Activity [28]: 10.5%
- Activity [29]: 5.61%
- Activity [30]: 8.85%
- Activity [31]: 14.3%
- Activity [32]: 19.3%

Compound: COc1ccc(-c2ccnc3nc(-c4cc(OC)c(OC)c(OC)c4)nn23)cc1[N+](=O)[O-]
- IC50 [1]: > 30 µM

Compound: COc1cc(-c2nc3nccc(-c4ccc(NC(C)=O)cc4)n3n2)cc(OC)c1OC
- IC50 [1]: 22.2 µM

Compound: COc1cc(-c2nc3nccc(-c4ccc(C)cc4)n3n2)cc(OC)c1OC
- IC50 [1]: > 30 µM

Compound: COc1cc(-c2ccnc3nc(-c4ccc(Cl)c(Cl)c4)nn23)cc(OC)c1OC
- IC50 [1]: > 30 µM

Compound: COc1cc(-c2nc3nccc(-c4ccc(N)cc4)n3n2)cc(OC)c1OC
- IC50 [1]: 29.9 µM

Compound: COc1cc(-c2nc3nccc(-c4cccc5ccccc45)n3n2)cc(OC)c1OC
- IC50 [1]: 28.6 µM

Compound: COc1ccc(-c2nc3nccc(-c4cc(OC)c(OC)c(OC)c4)n3n2)cc1
- IC50 [1]: 0.9 µM

Compound: COC(=O)c1ccc(-c2ccnc3nc(-c4cc(OC)c(OC)c(OC)c4)nn23)cc1
- IC50 [1]: > 30 µM

More lines, main results first:

- IC50 [1]: > 30 µM
Compound: COc1ccc(-c2ccnc3nc(-c4cc(OC)c(OC)c(OC)c4)nn23)cc1OC

- IC50 [1]: 0.11 µM
- IC50 [2]: 6.51 µM
- IC50 [3]: 83 µM
- IC50 [4]: 18.9 µM
- IC50 [5]: > 100 µM
- IC50 [6]: 21.1 µM
- inhibition [21]: 49%
- IC50 [22]: 12.2 µM
Compound: COc1ccc(-c2nc3nccc(-c4cc(OC)c(OC)c(OC)c4)n3n2)cc1N
- IC50 [7]: > 100 µM

- IC50 [1]: > 30 µM
Compound: COc1cc(-c2nc3nccc(-c4cc(OC)c(OC)c(OC)c4)n3n2)cc(OC)c1OC

- IC50 [1]: > 30 µM
Compound: COc1ccc(-c2ccnc3nc(-c4cc(OC)c(OC)c(OC)c4)nn23)cc1Cl

- IC50 [1]: > 30 µM
Compound: COc1ccc(-c2ccnc3nc(-c4cc(OC)c(OC)c(OC)c4)nn23)cc1F
